CSC inhib – cancer stem cell viability inhibitors, primary screen, luminescence | cancer stem cell-like cells viability | inhibition, % at 7.5 µM | 300,000 tested, 1.1% active | AID 2717, 2010; in the data active = inhibition above about 75%; inconclusive = no clear call, values can overlap the other calls; tested in HMLE shEcad cells
H9c2 TAG inh – inhibitors of triacylglycerol accumulation, primary screen, cell-based, uHTS, fluorescence, H9c2. H9c2 cells, Nile Red lipid (TAG) fluorescence; cells loaded with 200 µM oleic acid. inhibition, % at 12.5 µM. 230,000 tested, 0.66% active. AID 651582, 2012;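 active = pattern-corrected inhibition of lipid staining of at least 50% with the nuclear-stain viability signal not falling by more than 50%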;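 note: 0% = DMSO wells and 100% = triacsin C control wells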
Bfl-1 A1 inh – caspase 3/7 activation in MEF A1-2A-BIM cells, primary screen, A1 inhibitor project, cell-based, luminescence, HTS | Caspase-Glo 3/7 luminescence, 3 h; percent of clofoctol response, vehicle zero | caspase activation, % (test concentration not listed) | 330,000 tested, 0.066% active | AID 2462, 2010;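 active = over half of replicate activation scores above 10%, or exactly half above 10 with the replicate mean above 10; inconclusive = replicate mean below 10 yet half the replicates above 10; inactive = over half of replicates below 10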
T cruzi inh – inhibitors of intracellular T. cruzi growth, primary screen, luminescence, NIH3T3 host cells | T. cruzi beta-gal in NIH3T3, 90 h | inhibition, % (concentration not given with the values) | 300,000 tested, 1.4% active;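 active = mean inhibition across valid replicates above about 55%, limit read from the data; inconclusive = mean below that limit but half or more replicates reach it; inactive = mean below it, under half of replicates reach it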;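 note: signal also drops with host cell toxicity which is not excluded here; 0% = plate median of DMSO wells and 100% = zero luminescence signal; higher percent means less beta-gal luminescence so fewer parasites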
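assay system = mouse NIH/3T3 fibroblasts infected with β-gal-expressing T. cruzi Tulahuen C4 | input = 5,000 NIH/3T3 host cells per well | buffer or medium = DMEM plus 2% FBS | timing = 3 h host attachment, then at least 90 h co-culture | measured by = GalScreen luminescence, 60 min | evaluation = luminescence reflecting intracellular parasite burden, expressed as percent inhibition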
Calb FLC – C. albicans growth inhibition with fluconazole, primary screen, CaCi-2 strain, Alamar Blue fluorescence | 300,000 tested, 0.57% active | growth inhibition, % (test concentration not listed) | C. albicans CaCi-2 (fluconazole-resistant clinical isolate) + fluconazole, 48 h;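 active = growth inhibition above about 58% in most replicates, limit read from the data, passing the limit was not always enough; inconclusive = exactly half the replicates above a set limit; inactive = most replicates below a set limit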;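 note: all wells also contain fluconazole at 8 µg/ml as a sub-toxic cotreatment; 0% = median of DMSO wells and 100% = median of geldanamycin control wells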
Beta cell apopt – inhibitors of cytokine-induced beta cell apoptosis, primary screen, luminescence; INS-1E cytokine-induced death, ATP luminescence, 48 h; percent of positive-control rescue, neutral wells zero; protection from apoptosis, % (no concentration beside the values); 300,000 tested, 0.8% active; AID 435005, 2010;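 active = Every replicate reaches about 75%, or at least half do and their mean reaches it too, limit read from the data; inconclusive = At least half of replicates reach the limit but their mean does not; inactive = Under half of replicates reach the limit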;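 note: 0% = cytokine-treated negative control wells and 100% = positive control rescue; higher means more ATP so stronger rescue from cytokine killing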
TAG conf – triacylglycerol accumulation inhibitors, retest, confirmation, cell-based, single concentration, Nile Red fluorescence, H9c2; H9c2 lipid accumulation; cells loaded with 200 µM oleic acid; AID 651629, 2012; inhibition, % at 12.5 µM; 990 tested, 71% active; shares compounds with H9c2 TAG inh;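 active = mean inhibition across replicates of 40% or more; inactive = mean inhibition below 40%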;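 note: plate controls were DMSO only wells for no effect and Triacsin C treated wells for full effect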
* hit, by the source's call; ? = inconclusive; · = no result shown. Compounds with a hit are over-represented: about 3.1% of the library has one in this group of screens.

SMILES | CSC inhib | H9c2 TAG inh | Bfl-1 A1 inh | T cruzi inh | Calb FLC | Beta cell apopt | TAG conf
Nc1ncnc2c1ncn2C1C=C(CO)C(O)C1O (stereo not given) | · | 74.8* | · | · | · | · | 75.6*
Nc1ccc2ccccc2c1N=Nc1ccccc1 | · | 56.5* | · | · | · | · | 52.8*
COc1ccc(SCCCn2c(=O)c3c(ncn3C)n(C)c2=O)cc1 | -0.3 | · | 0.1 | -4.9 | -19.6 | 2.0 | ·
CC(=N)c1c(O)c2ccccc2oc1=O | 6.9 | 9.3 | -0.5 | ? | 0.9 | -0.5 | ·
COc1ccc2cc(Br)ccc2c1CC(=O)NC1CC(C)(C)NC(C)(C)C1 | 32.0 | 63.6* | -0.4 | 15.3 | 29.8 | 0.2 | 12.4
O=C(O)c1cc(S(=O)(=O)N2CCOCC2)c[nH]1 | · | -6.4 | 0.6 | · | · | -1.8 | ·
CSc1ccc(C2=C/C(=C3/SC(=S)NC3=O)c3ccccc3O2)cc1 | · | 59.3* | · | · | · | · | 58.1*
CC1CCc2c(sc(NC(=O)COC(=O)c3ccc(O)cc3)c2C#N)C1 (stereo not given) | -6.3 | 20.7 | -0.5 | 15.1 | 7.5 | 0.5 | ·
CCNC(=O)C1(C)CCCN1C(=O)c1ccc(C#N)cc1 (stereo not given) | · | -7.5 | · | · | · | · | ·
COc1ccc(-c2sc3ccc(N4CCOCC4)cc3c2C#CCCO)cc1 | 122.6* | 51.4* | -0.6 | · | · | -1.8 | 55.0*
CCOC(=O)C1=CNS(=O)(=O)NC1c1ccc(C[C@H](NC(=O)CNC(=O)CCc2ccccc2)C(N)=O)cc1 (stereo not given in full) | · | -2.7 | · | · | · | · | ·
O=c1c2[nH]cnc2n(-c2cccc(F)c2)c(=O)n1Cc1ccccc1 | -14.8 | · | -1.4 | -13.7 | 0.4 | -4.5 | ·
O=C(CSc1nc(-c2ccco2)cc(C(F)(F)F)n1)Nc1ccc2c(c1)CCC2 | 51.3 | 51.8* | -0.2 | 8.2 | 0.9 | 0.1 | 25.0
CN(C)CCNC(=O)C1CC(=O)N(c2ccc(F)c(Cl)c2)C1 (stereo not given) | -7.3 | · | 0.3 | 36.9 | -2.6 | 5.0 | ·
Cc1ccc(S(=O)(=O)NCCS(=O)(=O)N2CCN(c3ccccc3)CC2)cc1 | -6.3 | · | 0.9 | 8.7 | -2.6 | 2.5 | ·
C=CCn1cnc2c(c1=O)c1nc3ccccc3nc1n2/N=C/c1cc(OC)c(OC)c(OC)c1 | 40.8 | 78.6* | -0.1 | 15.8 | -2.5 | 102.1* | 37.5
CCOC(=O)c1cc(-c2ccccc2)sc1NC(=S)Nc1cccc(C)n1 | -3.8 | 69.0* | -0.7 | 26.7 | -2.6 | -3.3 | 56.3*
CCN(CC)CCN(Cc1cc2cc(C)cc(C)c2[nH]c1=O)C(=S)NCc1ccco1 | 0.7 | · | 0.1 | 27.0 | -3.6 | -0.2 | ·
COC(=O)C1=C(C)N(Cc2ccccc2)C(=NCc2ccccc2)N[C@H]1c1ccccc1 | 8.2 | 104.8* | -0.6 | · | · | 5.1 | 53.4*
O=C(Nc1ccc(F)cc1)c1cc(Cl)sc1Cl | -2.0 | 52.2* | -2.4 | · | -13.2 | 3.3 | -4.2
O=C(COc1ccc(-c2nnco2)cc1)Nc1cc([N+](=O)[O-])ccc1F | -18.9 | -13.4 | -0.4 | · | · | -3.9 | ·
O=C(O)c1ccc(N2C(=O)/C(=C/C=C/c3ccccc3)SC2=S)cc1 | -1.5 | -0.9 | 0.0 | -14.9 | 27.2 | -1.0 | ·
CCOc1ccccc1NC(=O)c1cccc(NC(=O)c2ccco2)c1 | 59.9 | 79.2* | 1.6 | -0.5 | 3.6 | 17.4 | 82.0*
COc1cccc(/C=N/NC(=O)CNC(=O)COc2ccccc2)c1O | 55.1 | 50.6* | 1.3 | 3.8 | -11.5 | 18.6 | 0.8
Cc1ccc(C)c(S(=O)(=O)N2CCN(C(=O)Cn3[nH]c(=O)c4ccccc4c3=O)CC2)c1 | -3.4 | 0.7 | 0.9 | 1.2 | 20.5 | -2.4 | ·
SMILES | CSC inhib | H9c2 TAG inh | Bfl-1 A1 inh | T cruzi inh | Calb FLC | Beta cell apopt | TAG conf
CSCCC(NC(=O)/C(=C/c1ccco1)NC(=O)c1ccco1)C(=O)O (stereo not given) | -17.0 | -9.9 | 0.7 | -13.3 | 4.0 | · | ·
COc1ccc(NC(C)=O)c(C)c1 | -12.0 | -5.0 | -1.5 | -3.9 | 13.1 | -6.4 | ·
Cc1ccc2sc(N(CCCN(C)C)C(=O)c3ccc(S(=O)(=O)N(C)C)cc3)nc2c1C | 20.8 | 0.9 | 0.1 | 37.9 | -30.5 | 4.5 | ·
O=C1NC(Cc2ccc(O)cc2)c2nc3ccc(F)cc3c(=O)n2-c2cc3ccccc3cc21 (stereo not given) | · | 77.9* | · | · | · | · | 67.2*
COc1ccccc1N1CCN(CC(=O)Nc2cc(C)nn2-c2nc(C)cc(C)n2)CC1 | · | 55.4* | · | · | · | · | 56.1*
O=C(c1ccc(Cl)cc1)C1CCN(C(=S)Nc2ccccc2)CC1 | · | 5.7 | · | · | · | · | ·
COC(=O)[C@]1(C)N[C@H](c2ccc(-c3ccc(Cl)c(Cl)c3)c(OC)c2)[C@@H]2C(=O)N(C)C(=O)[C@@H]21 | 69.4 | 51.2* | 0.1 | 12.4 | 19.2 | -3.5 | 35.5
O=C(O)c1ccc(-c2nc(-c3ccccc3)c(-c3cccs3)[nH]2)cc1 | -19.1 | 5.9 | 0.0 | -10.8 | -5.0 | -3.0 | ·
CC1CCc2c(sc(Nc3nc4c(F)cccc4s3)c2C(N)=O)C1 (stereo not given) | 33.9 | · | 0.7 | -3.9 | 0.0 | -4.3 | ·
CCOC(=O)c1c(NC(=O)c2ccc(Br)o2)sc(C)c1CC | 6.3 | -5.9 | -0.8 | 17.7 | 2.2 | 5.6 | ·
O=C(c1cccs1)c1ccccc1Cc1cccs1 | · | -12.6 | · | · | · | · | ·
CCN1C(=O)[C@H]2[C@@H](c3ccc(-c4cccc(Cl)c4)cc3)N[C@@](Cc3ccccc3)(C(=O)OC)[C@H]2C1=O | 12.2 | 51.5* | -0.1 | 55.3* | 6.8 | -0.8 | 60.3*
O=C(c1cc(-c2ccncc2)nc2c(Cl)cccc12)N1CCN(c2ccccc2F)CC1 | 19.6 | 55.6* | 0.4 | 20.1 | 3.7 | -3.7 | 69.0*
Cc1ccc(CNC(=O)c2ccc(N3CCC4(CC3)CC(c3ccccc3)=NO4)c(NC(=O)c3ccc(Br)cc3)c2)cc1 | 8.5 | 55.0* | 0.7 | 0.7 | 4.3 | -3.3 | 55.7*
O=C(COC(=O)c1cccc(F)c1)Nc1cccc(S(=O)(=O)N2CCCCC2)c1 | · | -4.4 | · | · | · | · | ·
O=C(Nc1ccc(Br)c(C(F)(F)F)c1)c1ccccc1 | 23.9 | · | -0.6 | 3.7 | -6.0 | 11.2 | ·
CN(Cc1ccc(C#CCCO)cc1)CC1CCCN(CCc2ccc(Cl)cc2)C1 (stereo not given) | -8.7 | · | 0.7 | 34.9 | -13.3 | · | ·
COc1ccc(-c2nc(-c3ccccc3)c(-c3cc([N+](=O)[O-])ccc3C)[nH]2)cc1OC | 33.1 | 50.1* | 0.0 | 38.4 | ? | 7.2 | 57.7*
CC(C)(C)OC(=O)N1CCC(CC2CC(c3ccc(Cl)cc3)=NO2)(C(=O)NCC2CCCCC2)CC1 (stereo not given) | -8.8 | 66.6* | 2.3 | 48.5 | 16.9 | 25.6 | 18.4
Cc1ccc2ccc(C(Nc3ccccn3)c3ccccc3)c(O)c2n1 (stereo not given) | · | 10.1 | · | 43.6 | -4.7 | · | ·
O=[N+]([O-])c1ccc(C[n+]2cc(-c3ccccc3)n3c2CCCCC3)cc1 | -12.4 | -18.4 | -0.9 | -0.9 | -14.3 | -3.0 | ·

Screening data from PubChem BioAssay.
